Values after ≈ are worked out from the molar mass of the structure shown.
Assays:
Assay type in all cases: functional
Candida albicans = experiment: Antifungal activity against Candida albicans after 24 hrs
How it was run: (§1)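 Candida yeasts were tested by NCCLS microdilution in RPMI 1640 buffered with 0.165 M MOPS and incubated at 35 °C. Compounds were dissolved in DMSO and serially diluted in medium. Isolates came from ATCC or the clinic. The MIC was read at 24 h as the lowest concentration achieving ≥80% growth inhibition versus the control.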

Candida parapsilosis = experiment: Antifungal activity against Candida parapsilosis after 24 hrs; settings: Lodderomyces parapsilosis; how it was run: as §1
Cryptococcus neoformans = experiment: Antifungal activity against Cryptococcus neoformans after 72 hrs
How it was run: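 Cryptococcus neoformans was tested by NCCLS serial dilution in MOPS-buffered (0.165 M) RPMI 1640 at 35 °C. Compounds were dissolved in DMSO and diluted in medium. The MIC was read at 72 h as the lowest concentration giving turbidity inhibition of ≥80% relative to the growth control.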

Trichophyton rubrum = experiment: Antifungal activity against Trichophyton rubrum
How it was run: (§2)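 Dermatophytes were tested by NCCLS serial dilution in RPMI 1640 with 0.165 M MOPS and incubated at 28 °C. Compounds were dissolved in DMSO and diluted in medium. Strains came from ATCC or clinical isolates. The MIC was read at 7 d as the lowest concentration reducing turbidity by ≥80% relative to the drug-free control.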

Fonsecaea compacta = experiment: Antifungal activity against Fonsecaea compacta
How it was run: (§3)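 NCCLS broth serial dilution in RPMI 1640 buffered with 0.165 M MOPS. Compounds were dissolved in DMSO and serially diluted in medium. Strains came from ATCC or clinical isolates. The growth MIC for filamentous fungi was read at 7 d, taken as the lowest concentration giving ≥80% turbidity inhibition versus the growth control.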

Aspergillus fumigatus = experiment: Antifungal activity against Aspergillus fumigatus; how it was run: as §3
Microsporum = experiment: Antifungal activity against Microsporum gypseum; how it was run: as §2

Row | Compound | MIC (Candida albicans) | MIC (Candida parapsilosis) | MIC (Cryptococcus neoformans) | MIC (Trichophyton rubrum) | MIC (Fonsecaea compacta) | MIC (Aspergillus fumigatus) | MIC (Microsporum)
1 | COc1cccc2c1CC(Nc1ccccc1)CC2 (configuration not stated) | > 64 µM | > 64 µM | > 64 µM | 4 µM (≈ 1.01 µg/mL) | > 64 µM | > 64 µM | 32 µM (≈ 8.11 µg/mL)
2 | CCCCCCCCCCCCCCNC1CCc2c(O)cccc2C1 (configuration not stated) | 8 µM (≈ 2.88 µg/mL) | > 64 µM | 8 µM (≈ 2.88 µg/mL) | 0.5 µM (≈ 0.18 µg/mL) | > 64 µM | > 64 µM | 4 µM (≈ 1.44 µg/mL)
3 | CCCCCCCCCCCCCCNC1CCc2cc(O)ccc2C1 (configuration not stated) | 2 µM (≈ 0.719 µg/mL) | 32 µM (≈ 11.5 µg/mL) | > 4 µM | 0.5 µM (≈ 0.18 µg/mL) | > 64 µM | > 64 µM | 2 µM (≈ 0.719 µg/mL)
4 | Oc1ccc2c(c1)CC(Nc1ccccc1)CC2 (configuration not stated) | 32 µM (≈ 7.66 µg/mL) | > 64 µM | 16 µM (≈ 3.83 µg/mL) | 8 µM (≈ 1.91 µg/mL) | 32 µM (≈ 7.66 µg/mL) | > 64 µM | 16 µM (≈ 3.83 µg/mL)
5 | COc1ccc2c(c1)CCC(NCc1ccccc1)C2 (configuration not stated) | 30 µM (≈ 8.02 µg/mL) | > 64 µM | > 64 µM | 16 µM (≈ 4.28 µg/mL) | > 64 µM | > 64 µM | > 64 µM
6 | COc1ccc(NC2CCc3cccc(O)c3C2)cc1 (configuration not stated) | > 64 µM | > 64 µM | > 64 µM | 2 µM (≈ 0.539 µg/mL) | > 64 µM | > 64 µM | 16 µM (≈ 4.31 µg/mL)
7 | COc1ccc2c(c1)CC(NCc1ccccc1)CC2 (configuration not stated) | 64 µM (≈ 17.1 µg/mL) | > 64 µM | > 64 µM | 4 µM (≈ 1.07 µg/mL) | > 64 µM | > 64 µM | > 64 µM
8 | Oc1ccc2c(c1)CC(NCc1ccccc1)CC2 (configuration not stated) | 64 µM (≈ 16.2 µg/mL) | > 64 µM | > 64 µM | 16 µM (≈ 4.05 µg/mL) | > 64 µM | > 64 µM | > 64 µM
9 | COc1ccc(NC2CCc3cc(OC)ccc3C2)cc1 (configuration not stated) | > 64 µM | > 64 µM | > 64 µM | 8 µM (≈ 2.27 µg/mL) | > 64 µM | > 64 µM | 8 µM (≈ 2.27 µg/mL)
10 | CCCCCCCCCCCCCCNC1CCc2ccc(O)cc2C1 (configuration not stated) | 4 µM (≈ 1.44 µg/mL) | 4 µM (≈ 1.44 µg/mL) | 8 µM (≈ 2.88 µg/mL) | 0.5 µM (≈ 0.18 µg/mL) | 8 µM (≈ 2.88 µg/mL) | > 64 µM | 4 µM (≈ 1.44 µg/mL)
11 | COc1ccc(NC2CCc3c(O)cccc3C2)cc1 (configuration not stated) | > 64 µM | 32 µM (≈ 8.62 µg/mL) | > 64 µM | 0.25 µM (≈ 0.0673 µg/mL) | > 64 µM | > 64 µM | 16 µM (≈ 4.31 µg/mL)
12 | COc1ccc(NC2CCc3cc(O)ccc3C2)cc1 (configuration not stated) | > 64 µM | 64 µM (≈ 17.2 µg/mL) | 64 µM (≈ 17.2 µg/mL) | 0.5 µM (≈ 0.135 µg/mL) | > 64 µM | > 64 µM | 16 µM (≈ 4.31 µg/mL)
13 | COc1ccc2c(c1)CC(Nc1ccc(Cl)cc1)CC2 (configuration not stated) | > 64 µM | > 64 µM | > 64 µM | 16 µM (≈ 4.6 µg/mL) | > 64 µM | > 64 µM | 16 µM (≈ 4.6 µg/mL)
14 | CCCCCCCCCCCCCCNC1CCc2cc(OC)ccc2C1 (configuration not stated) | 32 µM (≈ 12 µg/mL) | > 64 µM | 64 µM (≈ 23.9 µg/mL) | 16 µM (≈ 5.98 µg/mL) | > 64 µM | > 64 µM | > 64 µM
15 | Oc1ccc2c(c1)CCC(Nc1ccccc1)C2 (configuration not stated) | 64 µM (≈ 15.3 µg/mL) | 64 µM (≈ 15.3 µg/mL) | 64 µM (≈ 15.3 µg/mL) | 8 µM (≈ 1.91 µg/mL) | 64 µM (≈ 15.3 µg/mL) | > 64 µM | 32 µM (≈ 7.66 µg/mL)
16 | COc1ccc(NC2CCc3ccc(OC)cc3C2)cc1 (configuration not stated) | > 64 µM | > 64 µM | > 64 µM | 0.5 µM (≈ 0.142 µg/mL) | 64 µM (≈ 18.1 µg/mL) | > 64 µM | 16 µM (≈ 4.53 µg/mL)
17 | CCCCCCCCCCCCCCCCCCNC1CCc2cccc(O)c2C1 (configuration not stated) | > 64 µM | > 64 µM | > 64 µM | 2 µM (≈ 0.831 µg/mL) | 64 µM (≈ 26.6 µg/mL) | > 64 µM | > 64 µM
18 | COc1ccc(NC2CCc3c(cccc3OC)C2)cc1 (configuration not stated) | > 64 µM | > 64 µM | > 64 µM | 2 µM (≈ 0.567 µg/mL) | > 64 µM | > 64 µM | 8 µM (≈ 2.27 µg/mL)
19 | CCCCCCCCCCCCCCNC1CCc2cccc(O)c2C1 (configuration not stated) | 16 µM (≈ 5.75 µg/mL) | 64 µM (≈ 23 µg/mL) | 32 µM (≈ 11.5 µg/mL) | 0.125 µM (≈ 0.0449 µg/mL) | 16 µM (≈ 5.75 µg/mL) | 16 µM (≈ 5.75 µg/mL) | 4 µM (≈ 1.44 µg/mL)
20 | COc1cccc2c1CCC(Nc1ccc(Cl)cc1)C2 (configuration not stated) | > 64 µM | > 64 µM | > 64 µM | 2 µM (≈ 0.576 µg/mL) | > 64 µM | > 64 µM | 16 µM (≈ 4.6 µg/mL)
21 | COc1cccc2c1CCC(NCc1ccccc1)C2 (configuration not stated) | 32 µM (≈ 8.56 µg/mL) | > 64 µM | 64 µM (≈ 17.1 µg/mL) | 16 µM (≈ 4.28 µg/mL) | 32 µM (≈ 8.56 µg/mL) | > 64 µM | 64 µM (≈ 17.1 µg/mL)
